Laboratory results from ChEMBL document CHEMBL5678815 (Clin Cancer Res, 2017).
The source made the active and inactive calls. The calls are words filed in the database; no cut-off is given here.

How the values were obtained:
[1] = target: 5'-AMP-activated protein kinase catalytic subunit alpha-2 (Homo sapiens) (UniProt P54646); assay: Inhibition of human AMPK-alpha2 assessed as remaining activity at 1 uM by ATP-competition binding assay relative to control
Method in brief: (§1)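 KINOMEscan ATP-site-dependent competition binding panel of 395 human kinases, with compound tested at 1 μM. Binding is reported as remaining signal relative to control.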

[2] = target: Calcium/calmodulin-dependent protein kinase type 1G (Homo sapiens) (UniProt Q96NX5); assay: Inhibition of human CAMK1G assessed as remaining activity at 1 uM by ATP-competition binding assay relative to control; method in brief: as §1
[3] = target: Calcium/calmodulin-dependent protein kinase type II subunit gamma (Homo sapiens) (UniProt Q13555); assay: Inhibition of human CAMK2G assessed as remaining activity at 1 uM by ATP-competition binding assay relative to control; method in brief: as §1
[4] = target: Cyclin-dependent kinase 9 (Homo sapiens) (UniProt P50750); assay: Inhibition of human CDK9 assessed as remaining activity at 1 uM by ATP-competition binding assay relative to control; method in brief: as §1
[5] = target: Serine/threonine-protein kinase Chk2 (Homo sapiens) (UniProt O96017); assay: Inhibition of human CHEK2 assessed as remaining activity at 1 uM by ATP-competition binding assay relative to control; method in brief: as §1
[6] = target: Casein kinase I isoform gamma-1 (Homo sapiens) (UniProt Q9HCP0); assay: Inhibition of human CSNK1G1 assessed as remaining activity at 1 uM by ATP-competition binding assay relative to control; method in brief: as §1
[7] = target: Casein kinase I isoform gamma-3 (Homo sapiens) (UniProt Q9Y6M4); assay: Inhibition of human CSNK1G3 assessed as remaining activity at 1 uM by ATP-competition binding assay relative to control; method in brief: as §1
[8] = target: Death-associated protein kinase 2 (Homo sapiens) (UniProt Q9UIK4); assay: Inhibition of human DAPK2 assessed as remaining activity at 1 uM by ATP-competition binding assay relative to control; method in brief: as §1
[9] = target: Serine/threonine-protein kinase 17A (Homo sapiens) (UniProt Q9UEE5); assay: Inhibition of human DRAK1 assessed as remaining activity at 1 uM by ATP-competition binding assay relative to control; method in brief: as §1
[10] = test system: Epidermal growth factor receptor (Homo sapiens), P00533 [L858R]; assay: Inhibition of human EGFR L858R mutant assessed as remaining activity at 1 uM by ATP-competition binding assay relative to control
Method in brief: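 KINOMEscan ATP-site-dependent competition binding assay across a 395-kinase human panel including mutants; compound tested at 1μM; binding expressed relative to control signal.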

[11] = target: Ephrin type-A receptor 7 (Homo sapiens) (UniProt Q15375); assay: Inhibition of human EPHA7 assessed as remaining activity at 1 uM by ATP-competition binding assay relative to control; method in brief: as §1
[12] = target: Ephrin type-A receptor 8 (Homo sapiens) (UniProt P29322); assay: Inhibition of human EPHA8 assessed as remaining activity at 1 uM by ATP-competition binding assay relative to control
Method in brief: (§2)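 Single-point profiling at 1μM in an ATP-site-dependent competition binding assay across a panel of 395 human kinases, including mutant forms. The read-out is kinase binding signal in the presence of test agent, expressed as inhibition relative to the control signal. This screen assessed noncovalent binding interactions.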

[13] = target: Tyrosine-protein kinase JAK2 (Homo sapiens) (UniProt O60674); assay: Inhibition of human JAK2 JH1 domain assessed as remaining activity at 1 uM by ATP-competition binding assay relative to control
Method in brief: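 Compound at 1μM was screened in an ATP-site-dependent competition binding assay (KINOMEscan) against a 395-kinase human panel. Signal was expressed relative to control.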

[14] = target: Hepatocyte growth factor receptor (Homo sapiens) (UniProt P08581); assay: Inhibition of human MET assessed as remaining activity at 1 uM by ATP-competition binding assay relative to control; method in brief: as §2
[15] = target: Serine/threonine-protein kinase Nek7 (Homo sapiens) (UniProt Q8TDX7); assay: Inhibition of human NEK7 assessed as remaining activity at 1 uM by ATP-competition binding assay relative to control; method in brief: as §2
[16] = target: Serine/threonine-protein kinase PAK 2 (Homo sapiens) (UniProt Q13177); assay: Inhibition of human PAK2 assessed as remaining activity at 1 uM by ATP-competition binding assay relative to control; method in brief: as §2
[17] = target: Cyclin-dependent kinase 15 (Homo sapiens) (UniProt Q96Q40); assay: Inhibition of human PFTAIRE2 assessed as remaining activity at 1 uM by ATP-competition binding assay relative to control; method in brief: as §2
[18] = target: cAMP-dependent protein kinase catalytic subunit alpha (Homo sapiens) (UniProt P17612); assay: Inhibition of human PKAC-alpha assessed as remaining activity at 1 uM by ATP-competition binding assay relative to control
Method in brief: (§3)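 Single-concentration (1 μM) screen in an ATP-site-dependent competition binding assay (KINOMEscan, outsourced) covering 395 human kinases, mutants included. Non-covalent binding was read as the remaining signal relative to the control signal.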

[19] = target: RAF proto-oncogene serine/threonine-protein kinase (Homo sapiens) (UniProt P04049); assay: Inhibition of human RAF1 assessed as remaining activity at 1 uM by ATP-competition binding assay relative to control; method in brief: as §3
[20] = target: Serine/threonine-protein kinase RIO2 (Homo sapiens) (UniProt Q9BVS4); assay: Inhibition of human RIOK2 assessed as remaining activity at 1 uM by ATP-competition binding assay relative to control; method in brief: as §3
[21] = target: Serine/threonine-protein kinase SIK1 (Homo sapiens) (UniProt P57059); assay: Inhibition of human SIK assessed as remaining activity at 1 uM by ATP-competition binding assay relative to control; method in brief: as §3
[22] = target: Tyrosine-protein kinase Srms (Homo sapiens) (UniProt Q9H3Y6); assay: Inhibition of human SRMS assessed as remaining activity at 1 uM by ATP-competition binding assay relative to control; method in brief: as §3
[23] = target: Dual specificity protein kinase TTK (Homo sapiens) (UniProt P33981); assay: Inhibition of human TTK assessed as remaining activity at 1 uM by ATP-competition binding assay relative to control; method in brief: as §3
[24] = target: Tyrosine-protein kinase TXK (Homo sapiens) (UniProt P42681); assay: Inhibition of human TXK assessed as remaining activity at 1 uM by ATP-competition binding assay relative to control; method in brief: as §3
[25] = target: Mitogen-activated protein kinase kinase kinase 20 (Homo sapiens) (UniProt Q9NYL2); assay: Inhibition of human ZAK assessed as remaining activity at 1 uM by ATP-competition binding assay relative to control; method in brief: as §3
[26] = Antileukemic activity against human CLL mononuclear cells xenografted NSG mouse assessed as reduction in spleen cells at 0.3 to 0.16 mg/ml preadministered with compound via drinking water and measured after 3 weeks by flow cytometry analysis relative to control; type: functional, CLL mononuclear cell; set-up: scale not given: the % may be the effect or the level left; conditions: dose 0.3-0.16 mg/ml, at 0.16 to 0.3 mg/mL
Method in brief: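 Primary CLL patient mononuclear cells (1 × 10^8 per mouse) engrafted into NSG mice on day 0 after busulfan priming on day −1. Vehicle or drug was given in drinking water from day −1. Mice were killed 3 weeks after engraftment; spleens homogenized, filtered and RBC-lysed; whole blood collected. Six patients, 2–5 mice per patient; paired t-test per patient.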

[27] = target: Tyrosine-protein kinase BTK (Homo sapiens) (UniProt Q06187); conditions: dose < 100.0 nM

Chain of Hepatocyte growth factor receptor (Homo sapiens) (P08581 whole entry): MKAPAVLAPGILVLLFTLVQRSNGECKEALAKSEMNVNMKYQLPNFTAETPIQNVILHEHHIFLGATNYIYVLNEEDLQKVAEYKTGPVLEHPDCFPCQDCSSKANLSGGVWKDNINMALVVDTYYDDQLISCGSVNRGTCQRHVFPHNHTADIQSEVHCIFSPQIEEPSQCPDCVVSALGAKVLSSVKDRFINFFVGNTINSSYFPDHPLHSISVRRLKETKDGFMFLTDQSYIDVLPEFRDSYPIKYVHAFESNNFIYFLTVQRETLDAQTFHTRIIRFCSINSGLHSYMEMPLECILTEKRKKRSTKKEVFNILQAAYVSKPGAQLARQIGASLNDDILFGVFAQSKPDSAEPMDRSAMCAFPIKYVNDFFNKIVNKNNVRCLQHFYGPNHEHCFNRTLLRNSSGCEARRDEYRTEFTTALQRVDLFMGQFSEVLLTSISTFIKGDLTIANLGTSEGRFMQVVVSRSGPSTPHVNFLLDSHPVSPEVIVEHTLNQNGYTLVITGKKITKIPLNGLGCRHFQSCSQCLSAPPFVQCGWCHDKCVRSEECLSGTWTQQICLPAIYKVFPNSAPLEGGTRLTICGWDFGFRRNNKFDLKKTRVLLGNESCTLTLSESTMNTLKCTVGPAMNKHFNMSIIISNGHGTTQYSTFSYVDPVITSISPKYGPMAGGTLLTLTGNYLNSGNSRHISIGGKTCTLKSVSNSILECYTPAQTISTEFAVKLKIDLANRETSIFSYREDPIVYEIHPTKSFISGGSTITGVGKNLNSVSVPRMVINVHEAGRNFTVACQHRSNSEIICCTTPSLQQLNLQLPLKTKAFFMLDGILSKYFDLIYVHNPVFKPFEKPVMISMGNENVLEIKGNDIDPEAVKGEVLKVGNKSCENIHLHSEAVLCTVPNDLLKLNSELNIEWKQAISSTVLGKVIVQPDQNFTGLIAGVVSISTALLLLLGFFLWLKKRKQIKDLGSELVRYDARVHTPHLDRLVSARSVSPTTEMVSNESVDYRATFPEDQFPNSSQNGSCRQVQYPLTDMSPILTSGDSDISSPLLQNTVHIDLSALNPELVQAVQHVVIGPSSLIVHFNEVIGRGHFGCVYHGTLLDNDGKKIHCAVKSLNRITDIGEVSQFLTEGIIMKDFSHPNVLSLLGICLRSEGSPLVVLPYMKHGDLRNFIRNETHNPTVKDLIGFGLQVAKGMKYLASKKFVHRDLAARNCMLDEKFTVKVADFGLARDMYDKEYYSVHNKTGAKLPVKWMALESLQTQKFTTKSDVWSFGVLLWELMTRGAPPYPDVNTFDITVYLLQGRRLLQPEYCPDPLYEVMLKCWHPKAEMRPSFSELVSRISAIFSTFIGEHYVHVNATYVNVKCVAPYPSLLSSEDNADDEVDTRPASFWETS
Chain of Casein kinase I isoform gamma-3 (Homo sapiens) (Q9Y6M4 whole entry, looked up, canonical isoform): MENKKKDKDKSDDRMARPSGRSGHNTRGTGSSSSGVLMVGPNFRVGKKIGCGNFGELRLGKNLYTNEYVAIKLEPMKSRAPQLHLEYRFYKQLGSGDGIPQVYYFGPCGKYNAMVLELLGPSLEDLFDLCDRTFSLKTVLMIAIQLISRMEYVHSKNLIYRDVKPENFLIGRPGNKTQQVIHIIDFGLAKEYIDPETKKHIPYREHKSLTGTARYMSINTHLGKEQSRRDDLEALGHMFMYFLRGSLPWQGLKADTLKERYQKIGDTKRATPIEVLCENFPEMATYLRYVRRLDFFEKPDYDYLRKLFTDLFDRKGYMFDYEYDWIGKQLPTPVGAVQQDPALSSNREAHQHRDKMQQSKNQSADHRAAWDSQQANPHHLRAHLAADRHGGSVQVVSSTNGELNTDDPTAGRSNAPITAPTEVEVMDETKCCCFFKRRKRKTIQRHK
Chain of Tyrosine-protein kinase Srms (Homo sapiens) (Q9H3Y6 whole entry): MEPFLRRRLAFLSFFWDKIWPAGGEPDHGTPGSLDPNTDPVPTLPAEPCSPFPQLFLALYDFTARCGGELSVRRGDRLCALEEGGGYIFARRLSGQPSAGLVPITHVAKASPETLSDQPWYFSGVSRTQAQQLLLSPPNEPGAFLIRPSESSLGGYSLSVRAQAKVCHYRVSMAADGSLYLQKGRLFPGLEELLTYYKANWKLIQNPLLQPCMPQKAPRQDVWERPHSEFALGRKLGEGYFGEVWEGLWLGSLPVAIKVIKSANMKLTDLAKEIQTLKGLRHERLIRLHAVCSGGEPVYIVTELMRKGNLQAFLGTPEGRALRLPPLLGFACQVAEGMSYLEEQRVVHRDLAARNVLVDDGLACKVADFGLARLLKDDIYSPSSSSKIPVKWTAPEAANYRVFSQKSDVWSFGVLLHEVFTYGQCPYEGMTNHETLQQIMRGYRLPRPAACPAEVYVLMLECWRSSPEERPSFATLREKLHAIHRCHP
Chain of Death-associated protein kinase 2 (Homo sapiens) (Q9UIK4 whole entry, looked up): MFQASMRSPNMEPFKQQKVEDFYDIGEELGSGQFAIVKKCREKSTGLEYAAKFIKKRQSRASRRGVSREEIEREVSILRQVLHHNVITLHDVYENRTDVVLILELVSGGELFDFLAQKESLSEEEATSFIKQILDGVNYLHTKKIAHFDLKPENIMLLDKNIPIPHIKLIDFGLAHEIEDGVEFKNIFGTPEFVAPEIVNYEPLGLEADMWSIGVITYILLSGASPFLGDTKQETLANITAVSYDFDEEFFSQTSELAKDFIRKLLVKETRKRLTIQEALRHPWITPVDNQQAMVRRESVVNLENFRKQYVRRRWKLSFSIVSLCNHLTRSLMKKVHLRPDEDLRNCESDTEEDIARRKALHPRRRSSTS
Chain of Serine/threonine-protein kinase Nek7 (Homo sapiens) (Q8TDX7 whole entry, looked up): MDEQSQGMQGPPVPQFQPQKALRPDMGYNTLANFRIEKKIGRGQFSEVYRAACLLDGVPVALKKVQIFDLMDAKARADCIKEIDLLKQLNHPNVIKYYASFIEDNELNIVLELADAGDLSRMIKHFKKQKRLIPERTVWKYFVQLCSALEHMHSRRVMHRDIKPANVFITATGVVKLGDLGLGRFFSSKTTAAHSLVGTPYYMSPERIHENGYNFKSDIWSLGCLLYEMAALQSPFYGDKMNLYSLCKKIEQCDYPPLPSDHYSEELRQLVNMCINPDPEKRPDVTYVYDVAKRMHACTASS
Chain of Serine/threonine-protein kinase 17A (Homo sapiens) (Q9UEE5 whole entry): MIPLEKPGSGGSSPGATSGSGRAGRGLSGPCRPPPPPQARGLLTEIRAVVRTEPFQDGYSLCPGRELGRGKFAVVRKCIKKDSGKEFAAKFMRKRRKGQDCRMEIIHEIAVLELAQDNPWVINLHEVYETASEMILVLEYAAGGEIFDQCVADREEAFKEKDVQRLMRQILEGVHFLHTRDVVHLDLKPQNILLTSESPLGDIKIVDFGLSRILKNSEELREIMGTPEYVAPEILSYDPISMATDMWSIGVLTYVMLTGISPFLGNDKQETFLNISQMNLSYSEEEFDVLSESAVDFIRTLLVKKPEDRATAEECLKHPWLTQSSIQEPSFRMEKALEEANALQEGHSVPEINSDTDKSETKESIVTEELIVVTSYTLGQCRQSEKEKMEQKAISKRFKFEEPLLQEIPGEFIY
Chain of Casein kinase I isoform gamma-1 (Homo sapiens) (Q9HCP0 whole entry, looked up, canonical isoform): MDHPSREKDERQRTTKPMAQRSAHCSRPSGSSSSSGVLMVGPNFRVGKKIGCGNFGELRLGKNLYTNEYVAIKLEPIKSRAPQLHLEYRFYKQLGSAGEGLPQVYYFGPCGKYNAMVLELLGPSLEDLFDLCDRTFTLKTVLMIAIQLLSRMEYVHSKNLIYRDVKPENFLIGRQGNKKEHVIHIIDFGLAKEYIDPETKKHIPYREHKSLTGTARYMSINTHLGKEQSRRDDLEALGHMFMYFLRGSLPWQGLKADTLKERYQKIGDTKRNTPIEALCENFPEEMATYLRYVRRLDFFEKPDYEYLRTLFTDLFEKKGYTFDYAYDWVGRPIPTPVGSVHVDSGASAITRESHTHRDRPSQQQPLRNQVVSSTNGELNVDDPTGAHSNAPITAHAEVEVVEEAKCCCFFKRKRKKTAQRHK
Chain of Mitogen-activated protein kinase kinase kinase 20 (Homo sapiens) (Q9NYL2 2-800 limits assumed): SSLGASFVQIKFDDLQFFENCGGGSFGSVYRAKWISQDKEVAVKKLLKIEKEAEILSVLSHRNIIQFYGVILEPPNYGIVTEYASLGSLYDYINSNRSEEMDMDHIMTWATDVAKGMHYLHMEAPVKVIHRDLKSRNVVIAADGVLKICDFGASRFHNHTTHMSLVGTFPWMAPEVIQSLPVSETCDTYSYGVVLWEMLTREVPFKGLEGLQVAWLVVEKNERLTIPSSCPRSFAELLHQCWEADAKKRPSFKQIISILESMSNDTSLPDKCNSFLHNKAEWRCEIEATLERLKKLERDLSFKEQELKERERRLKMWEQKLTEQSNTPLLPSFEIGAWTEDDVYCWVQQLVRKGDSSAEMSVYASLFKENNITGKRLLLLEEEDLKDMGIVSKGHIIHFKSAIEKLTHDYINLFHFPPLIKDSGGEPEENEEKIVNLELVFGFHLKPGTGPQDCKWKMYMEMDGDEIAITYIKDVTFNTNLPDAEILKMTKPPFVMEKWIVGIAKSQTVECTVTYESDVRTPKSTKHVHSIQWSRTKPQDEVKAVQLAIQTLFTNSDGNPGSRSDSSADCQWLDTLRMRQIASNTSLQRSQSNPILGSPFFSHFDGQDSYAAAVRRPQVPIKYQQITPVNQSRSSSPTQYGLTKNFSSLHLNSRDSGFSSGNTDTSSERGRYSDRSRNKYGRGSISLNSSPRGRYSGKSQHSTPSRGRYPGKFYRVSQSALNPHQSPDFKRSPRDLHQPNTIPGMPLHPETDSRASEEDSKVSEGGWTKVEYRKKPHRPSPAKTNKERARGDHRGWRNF
Chain of Cyclin-dependent kinase 9 (Homo sapiens) (P50750 whole entry): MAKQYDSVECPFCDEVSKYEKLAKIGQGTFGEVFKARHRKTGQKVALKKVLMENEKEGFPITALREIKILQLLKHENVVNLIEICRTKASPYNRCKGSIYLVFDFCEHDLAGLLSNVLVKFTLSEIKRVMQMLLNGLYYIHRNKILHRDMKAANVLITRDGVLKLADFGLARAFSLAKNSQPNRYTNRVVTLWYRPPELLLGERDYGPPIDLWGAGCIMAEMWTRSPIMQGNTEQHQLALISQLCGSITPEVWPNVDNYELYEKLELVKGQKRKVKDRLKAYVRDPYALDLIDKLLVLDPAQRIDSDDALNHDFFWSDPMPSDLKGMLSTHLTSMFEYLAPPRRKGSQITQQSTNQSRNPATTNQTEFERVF

`CC#CC(=O)N1CCC[C@H]1c1nc(-c2ccc(C(=O)Nc3ccccn3)cc2)c2c(N)nccn12` [ACALABRUTINIB] showed an Activity [1] of 84%, an Activity [2] of 95% and an Activity [3] of 84%. It also gave an Activity [4] of 87%, an Activity [5] of 94% and an Activity [6] of 78%. For the same compound, the Activity [7] was 100%, the Activity [8] was 80% and the Activity [9] was 87%. For the same compound, the Activity [10] was 94%, the Activity [11] was 94% and the Activity [12] was 91%. The Activity [13] was 81%, the Activity [14] was 91% and the Activity [15] was 80%. It also gave an Activity [16] of 78%, an Activity [17] of 76% and an Activity [18] of 77%. For the same compound, the Activity [19] was 77%, the Activity [20] was 80% and the Activity [21] was 88%. For the same compound, the Activity [22] was 67%, the Activity [23] was 91% and the Activity [24] was 24%. The Activity [25] was 84%, the Activity [26] was 33% and the inhibition [27] was “Active”.
